{"source": "paper PMC2860672", "about": "(Biochemistry, 2010)", "key": {"[1]": {"biological_target": "T1, EntE (Escherichia coli, UniProt P10378)", "T1 sequence (P10378 whole entry)": "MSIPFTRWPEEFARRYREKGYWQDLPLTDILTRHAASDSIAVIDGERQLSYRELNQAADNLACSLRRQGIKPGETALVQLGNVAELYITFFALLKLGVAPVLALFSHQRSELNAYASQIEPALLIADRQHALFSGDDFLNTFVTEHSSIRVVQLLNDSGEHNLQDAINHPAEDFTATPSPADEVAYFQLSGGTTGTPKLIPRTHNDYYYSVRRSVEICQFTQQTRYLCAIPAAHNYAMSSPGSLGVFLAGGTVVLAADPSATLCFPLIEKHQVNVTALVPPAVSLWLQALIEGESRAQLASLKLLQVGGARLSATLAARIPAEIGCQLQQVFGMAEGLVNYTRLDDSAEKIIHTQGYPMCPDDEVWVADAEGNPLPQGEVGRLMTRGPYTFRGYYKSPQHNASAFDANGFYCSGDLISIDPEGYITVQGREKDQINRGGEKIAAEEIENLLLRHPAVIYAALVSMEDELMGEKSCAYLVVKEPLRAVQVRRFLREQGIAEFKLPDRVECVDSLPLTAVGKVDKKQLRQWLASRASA", "test": "ITC of Sal-AMS and DHB-AMS with EntE", "assay_type": "binding"}, "[2]": {"biological_target": "T1, EntE", "assay_type": "biochemical", "outline": "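Stopped-flow coupled assay (myokinase/pyruvate kinase/LDH, NADH at 340 nm) in 100 mM HEPES pH 7.8, 10 mM MgCl2, 25°C. […] Bisubstrate adenylate analogues were varied. Equal volumes were mixed with 16 nM EntE and followed for 4 min. The first 20 s were discarded. Five traces were averaged per concentration and fitted to a slow-onset equation; kobs was plotted against inhibitor concentration.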"}, "[3]": {"tested_on": "M. tuberculosis", "details": "cited from earlier work"}, "[4]": {"biological_target": "EntE (dihydroxybenzoate-AMP ligase) (Escherichia coli, UniProt P10378)", "sequence (P10378 whole entry)": "as above", "details": "for Km / kcat: pH 7.8"}, "[5]": {"biological_target": "T1, EntE", "details": "competitive ligand in displacement ITC; cited from earlier work"}, "[6]": {"biological_target": "T1, EntE", "test": "Dead-end inhibition of EntE by AMPCPP, coupled assay", "assay_type": "biochemical", "details": "holo-EntB-ArCP 4 μM"}, "[7]": {"biological_target": "T1, EntE", "test": "ITC of DHB binding to free EntE", "outline": "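DHB binding was run by ITC at 25°C in 50 mM HEPES pH 7.8, 10 mM MgCl2. EntE was dialysed against this buffer and ligand was prepared in the dialysate. EntE concentration came from ε280 = 58 790 M⁻¹ cm⁻¹ and DHB by weight. 50 μM EntE in the cell; 1 mM DHB injected 5 μL every 230 s.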"}, "[8]": {"tested_on": "Nc1ccc(C(=O)O)c(O)c1", "test": "purified protein, by the assay type", "details": "other: 25°C, pH 7.8, the other substrates fixed and saturating"}, "[9]": {"tested_on": "O=C(O)c1cccc(O)c1O", "test": "purified protein, by the assay type", "details": "other: 25°C, pH 7.8, the other substrates fixed and saturating"}, "[10]": {"tested_on": "O=C(O)c1cccc(O)c1", "test": "purified protein, by the assay type", "details": "other: 25°C, pH 7.8, the other substrates fixed and saturating"}, "[11]": {"details": "25°C, the other substrates fixed and saturating"}}, "note": "Read-outs that look alike come from different tables or passages of the source."}
{"molecule": "Nc1ncnc2c1ncn2[C@@H]1O[C@H](COS(=O)(=O)NC(=O)c2cccc(O)c2O)[C@@H](O)[C@H]1O", "note": "[DHB-AMS, 5′-O-[N-(2,3-dihydroxybenzoyl)sulfamoyl]adenosine]", "values": [{"measurement": "TΔS", "setting": "[1]; 293 K, calculated from eq 11", "value": -0.4, "unit": "kcal/mol"}, {"measurement": "−ΔG", "setting": "[1]; 293 K, calculated from eq 11", "value": 15.0, "unit": "kcal/mol"}, {"measurement": "fold lower KD than Sal-AMS", "setting": "[1]; ITC", "value": 10, "unit": "fold"}, {"measurement": "Kd", "setting": "[1]; KA, displacement ITC with 200 mM salicylic acid, 293 K, pH 8.0", "value": 0.00627, "unit": "nM"}, {"measurement": "Kd", "setting": "[1]; KD, displacement ITC with salicylic acid, KD = 1/KA, 20°C", "value": 0.0075, "unit": "nM"}, {"measurement": "n (number of binding sites per monomer)", "setting": "[1]; displacement ITC", "value": "1.12 ± 0.03"}, {"measurement": "−ΔH", "setting": "[1]; stoichiometric titration at high c, 293 K", "value": 15.4, "unit": "kcal/mol"}, {"measurement": "Ki", "setting": "[2]", "value": 3.8, "unit": "nM"}, {"measurement": "type of inhibition", "setting": "[2]; time-courses of product formation", "value": "slow-onset tight-binding inhibitors"}]}
{"molecule": "NNC(=O)c1ccncc1", "note": "[isoniazid]", "values": [{"measurement": "MIC99", "setting": "[3]", "value": 0.18, "unit": "µM"}]}
{"molecule": "O=C(O)c1ccccc1O", "note": "[salicylic acid]", "values": [{"measurement": "Km", "setting": "[4]; [11]", "value": "70 ± 4", "unit": "µM"}, {"measurement": "kcat", "setting": "[4]", "value": "0.8 ± 0.1", "unit": "s⁻¹"}, {"measurement": "KA^B", "setting": "[5]", "value": 4740, "unit": "M⁻¹"}]}
{"molecule": "Nc1ncnc2c1ncn2C1OC(COP(=O)(O)CP(=O)(O)OP(=O)(O)O)C(O)C1O", "note": "(stereo not drawn) [AMPCPP, α, β-methyleneadenosine 5′-triphosphate]", "values": [{"measurement": "inhibition pattern versus ATP", "setting": "[6]; varied ATP, saturating DHB (80 μM)", "value": "competitive inhibition"}, {"measurement": "inhibition pattern versus DHB", "setting": "[6]; varied DHB, saturating ATP (5 mM)", "value": "uncompetitive inhibition"}]}
{"molecule": "O=C(O)c1cccc(O)c1O", "note": "[DHB, 2,3-dihydroxybenzoic acid]", "values": [{"measurement": "Kd", "setting": "[7]", "value": 8700, "unit": "nM"}, {"measurement": "n", "setting": "[7]; one-set of sites model", "value": "0.824 ± 0.00512"}, {"measurement": "KA", "setting": "[7]; one-set of sites model, 25°C", "value": "115000 ± 2800", "unit": "M⁻¹"}, {"measurement": "ΔH", "setting": "[7]; one-set of sites model, 25°C", "value": "-16.5 ± 0.14", "unit": "kcal/mol"}, {"measurement": "ΔS", "setting": "[7]; one-set of sites model, 25°C", "value": "−32.2", "unit": "cal mol^−1 K ^−1"}]}
{"molecule": "Nc1ccc(C(=O)O)cc1", "note": "[4-aminobenzoic acid]", "values": [{"measurement": "substrate activity for the EntE reaction", "setting": "[4]; tested as substrate in the coupled assay", "value": "no activity was observed"}]}
{"molecule": "EntE (dihydroxybenzoate-AMP ligase) (Escherichia coli K-12)", "values": [{"measurement": "Km", "setting": "[8]", "value": "3100 ± 300", "unit": "µM"}, {"measurement": "Km", "setting": "[9]", "value": "2.5 ± 0.3", "unit": "µM"}, {"measurement": "kcat/Km", "setting": "[9]", "value": 880000, "unit": "M⁻¹ s⁻¹"}, {"measurement": "Km", "setting": "[10]", "value": "70 ± 8", "unit": "µM"}, {"measurement": "kcat", "setting": "[10]", "value": "0.3 ± 0.01", "unit": "s⁻¹"}, {"measurement": "kcat/Km", "setting": "[10]", "value": 4600, "unit": "M⁻¹ s⁻¹"}]}
{"molecule": "CC(C)(CO)[C@@H](O)C(=O)NCCC(=O)NCCS", "note": "[D-pantetheine]", "values": [{"measurement": "Km", "setting": "[4]; [11]", "value": "34200 ± 2000", "unit": "µM"}, {"measurement": "kcat", "setting": "[4]; [11]", "value": "0.9 ± 0.1", "unit": "s⁻¹"}]}
